Compound activity (PubChem BioAssay)
This is a sample that favours compounds with a hit; in the whole collection about 2.9% have one here.
HSP90 inh – HSP90 refolding inhibition in rabbit reticulocyte lysate; luciferase refolding luminescence, 3 h; inhibition, % at 5.6 µM; 0.91% of 290,000 active; AID 1789;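 active means inhibition above the screen-wide mean plus 3 SD, computed separately per campaign, cut at about 16% in these data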;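 further: 0% = DMSO wells and 100% = 60 µM geldanamycin wells; inhibitors lower the luminescence because luciferase stays unfolded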
SENP6 inh – inhibitors of human SENP6 protease | inhibition, % at 10 µM | Q9GZR1 | 1.8% of 330,000 active | AID 2599 | Recombinant SENP6 catalytic domain, aminoluciferin luminescence;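 active means inhibition above about 50% at the single tested dose, limit read from the data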;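 further: plate controls were DMSO wells with enzyme for no effect and DMSO wells lacking enzyme for full effect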
SENP1 inh – blocks the human SENP1 SUMO protease catalytic domain; recombinant SENP1 catalytic domain, CyPet-SUMO1-YPet FRET cleavage; inhibition, % at 10 µM; 0.21% of 360,000 active; Q9P0U3;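 active means inhibition at least 30% at 10 µM, raw YFP signal under a set limit, fluorescence ratio 0.5 to 1.5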;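 further: 0% = enzyme with DMSO and 100% = no enzyme wells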
Target sequence (Q9P0U3 419-644 limits assumed): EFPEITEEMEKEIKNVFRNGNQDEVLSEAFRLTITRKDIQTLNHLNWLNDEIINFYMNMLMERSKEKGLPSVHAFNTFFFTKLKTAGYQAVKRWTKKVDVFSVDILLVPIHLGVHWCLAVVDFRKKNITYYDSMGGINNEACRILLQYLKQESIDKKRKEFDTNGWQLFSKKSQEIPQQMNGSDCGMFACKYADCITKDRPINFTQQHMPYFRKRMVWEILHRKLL
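Material: hSENP1 catalytic domain, recombinant; medium: Tris pH 8 with BME, BSA, NP40 and catalase; compound: single concentration of 10 µM compound, 0.5% DMSO final; technique: FRET read of cyan and yellow fluorescence; timing: 50 min enzyme reaction, room temperature, light-protected; reagent: SFCypet-SUMO1-SFYpet substrate at 25 nM; control set: no-enzyme low, enzyme-DMSO high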
SENP7 block – blocks the human protease SENP7; AID 434973; Q9BQF6; recombinant SENP7, Z-RLRGG-aminoluciferin luminescence, 40 min; inhibition, % at 5 µM; 1.5% of 330,000 active;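 active means inhibition above about 50% at the single test dose, limit read from the data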;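 further: plate controls were DMSO with enzyme for no effect and no enzyme buffer wells for full effect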
Target sequence (Q9BQF6 706-1050 limits assumed): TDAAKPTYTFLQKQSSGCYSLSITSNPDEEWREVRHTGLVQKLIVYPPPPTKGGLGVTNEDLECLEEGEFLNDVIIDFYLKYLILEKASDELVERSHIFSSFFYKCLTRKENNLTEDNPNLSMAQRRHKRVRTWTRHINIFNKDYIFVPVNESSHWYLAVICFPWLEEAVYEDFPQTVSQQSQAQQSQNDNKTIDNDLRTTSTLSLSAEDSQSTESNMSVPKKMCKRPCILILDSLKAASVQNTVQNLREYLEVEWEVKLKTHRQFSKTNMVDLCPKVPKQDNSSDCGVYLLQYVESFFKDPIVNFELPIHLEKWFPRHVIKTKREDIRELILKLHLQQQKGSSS
SENP8 block-1 – inhibitors of human SENP8 protease. inhibition, % at 10 µM. Q96LD8. purified SENP8, Z-RLRGG-aminoluciferin cleavage, luminescence. 1.2% of 330,000 active. AID 2540; in the data active means inhibition above about 50%
SENP8 block-2 – SENP8 (human) protease inhibition; 0.64% of 360,000 active; AID 602440; recombinant SENP8, Nedd8 substrate fluorescence; inhibition, % at 20 µM; Q96LD8; in the data active means inhibition mostly above about 40%, no sharp cut-off; inactive means mostly below about 27%
SENP8 inh conf – SENP8 (human) inhibition, single concentration confirmation; shares compounds with SENP8 block-2; purified SENP8, Nedd8-AMC/pro-Nedd8 cleavage fluorescence, 30 min; inhibition, % at 25 µM; 15% of 1,400 active; AID 624319; in the data active means inhibition mostly above about 39%, no sharp cut-off; inactive means mostly below about 34%
Starred values were filed as active, the others as inactive; nt = no result shown.

SMILES	HSP90 inh	SENP6 inh	SENP1 inh	SENP7 block	SENP8 block-1	SENP8 block-2	SENP8 inh conf
CCCCN1C2=C(C(=O)CC(C)(C)C2)C(c2ccccc2)C2=C1c1ccccc1C2=O (stereo not drawn)	3	-4	1	18	0	54*	13
O=C1C(=C(I)I)c2ccccc2-c2ccccc21	nt	nt	-3	nt	nt	40*	-1
COc1ccc(OC)c(-c2cc(C(=O)N/N=C(\C)c3cccnc3)c3ccccc3n2)c1	3	-24	0	10	-2	-72	nt
CC1CCN(C(=O)c2nc[nH]c2C(=O)O[C@H](C)c2ccccc2)CC1	nt	4	3	-2	3	19	nt
CSc1nncc(/C(C)=N\Nc2ccccc2C)n1	1	-3	-1	11	4	54*	15
O=C(CSc1cn(CC(=O)N2CCOCC2)c2ccccc12)N1CCOCC1	5	-2	0	7	1	10	nt
CCCC(=O)Nc1cc(OC)c(OC)cc1C(=O)O	1	-9	0	-5	-5	5	nt
CCO/C=C1/C(=O)N(c2ccccc2OC)C(=O)c2ccccc21	3	35	-64	31	16	-414	nt
Clc1cccc(CSc2ccc(-c3ccco3)nn2)c1	1	-7	-1	-8	-23	-4	nt
CCCn1nc(C(=O)Nc2cccc(S(=O)(=O)N(C)c3ccccc3)c2)c2ccccc2c1=O	nt	11	-1	-1	3	5	nt
O=C(O)c1ccc(Cl)c2c1C1C=CCC1C(c1ccccn1)N2 (stereo not drawn)	2	-9	nt	-12	-10	nt	nt
Cc1[nH]n(-c2ccccc2)c(=O)c1N=Nc1cccc(S(=O)(=O)N2CCOCC2)c1	2	14	3	-22	-10	13	nt
c1ccc(CN(Cc2cccs2)C(c2cccs2)c2nnnn2C2CCCC2)cc1 (stereo not drawn)	2	-2	0	-2	-6	43*	12
Cc1cc(O)c(C(C)C)cc1N=Cc1ccc([N+](=O)[O-])cc1	nt	nt	2	nt	nt	95*	11
CC1(CCCN2C(=O)c3ccccc3C2=O)OCCO1	nt	-21	2	-6	-20	23	nt
CC(C)(C)C(=O)Nc1ccc(C(=O)Nc2cccc(Oc3ccc(C(=O)O)c(C(=O)O)c3)c2)cc1	2	17	0	-1	10	15	nt
Cc1cccc(C)c1NC(=O)C1(C)CN(S(C)(=O)=O)CC(=O)N1CCc1ccccc1F (stereo not drawn)	nt	nt	-6	nt	nt	10	nt
C[C@H]1CN([C@@H](C)CO)C(=O)CCCn2nncc2CO[C@@H]1CN(C)C(=O)c1ccc(N2CCN(C)CC2)cc1	nt	nt	4	nt	nt	50*	0
O=[N+]([O-])c1ccc(N2CCCCC2)cc1NCCOc1ccccc1	1	-3	2	-2	-10	40*	20
COc1ccccc1/C=N\Nc1ccccc1[N+](=O)[O-]	1	94*	1	99*	90*	50*	6
CCC(=O)NC(c1cccs1)c1cc([N+](=O)[O-])c2cccnc2c1OC (stereo not drawn)	nt	nt	10	nt	nt	96*	34
CC(C)Oc1ccc(CC(=O)NNC(=S)Nc2ccccc2)cc1	-3	-3	1	8	-3	13	nt
CCOC(=O)C1CCN(C(=O)Nc2ccc3oc(C)nc3c2)CC1	0	-9	3	-4	7	46*	6
O=C(c1cc(-c2ccc(O)cc2)on1)N1CCCC1	12	39	7	7	14	10	nt
Cc1ccc(-n2c(C)cc(C(=O)CSc3nncs3)c2C)cc1	1	-14	2	1	6	16	nt
SMILES	HSP90 inh	SENP6 inh	SENP1 inh	SENP7 block	SENP8 block-1	SENP8 block-2	SENP8 inh conf
Clc1ss/c(=N\c2ccccn2)c1Cl	2	15	-2	13	-3	49*	29
O=C(CSc1ccsc1[N+](=O)[O-])Nc1cc(F)ccc1F	6	nt	2	nt	nt	8	nt
O=C1CC(c2ccc(O)cc2)Oc2cc(O)ccc21 (stereo not drawn)	nt	11	-15	8	15	51*	-14
COc1cc(N(C(C)=O)c2ccc(O)cc2)c2ncccc2c1	nt	nt	3	nt	nt	20	nt
CN(C)/C=C/C=C1C(=O)CCCC1=O	0	-6	-1	-6	-9	49*	6
O=c1c(-c2ccc(O)cc2O)coc2cc(O)cc(O)c12	2	8	2	-3	4	55*	22
Cc1onc(-c2ccccc2Cl)c1-c1nc(-c2ccncc2)no1	-5	-12	0	1	-1	12	nt
O=[N+]([O-])c1cc(-n2cccc2)ccc1N1CCOCC1	0	11	13	9	6	42*	8
CCCC(=O)N1CCN(c2ccc(NC(=O)c3ccc([N+](=O)[O-])o3)cc2)CC1	-1	nt	0	nt	nt	54*	46
CC(=O)Nc1ccccc1NC(=O)C/C(C)=N/NC(=O)c1ccc([N+](=O)[O-])c(Cl)c1	-1	-4	0	-4	-9	40*	8
Oc1ccc(Nc2ncnc3c2oc2ccccc23)cc1	-2	9	3	3	3	-20	nt
Cc1cc(C)nc(NNS(=O)(=O)c2ccc(F)c(Cl)c2)n1	nt	-9	3	3	-2	36*	14
COc1ccc(NCc2nnc(SCC(=O)Nc3ccccc3OC)o2)cc1	3	-4	1	-7	2	46*	37
O=C(COC(=O)c1ccc(S(=O)(=O)C(F)F)cc1)Nc1ccccc1C(=O)NC1CC1	nt	-6	3	0	0	-5	nt
O=C(Nc1cccnc1)c1ccc([N+](=O)[O-])s1	nt	10	3	10	3	43*	30
CC1CCCC/C1=N/Nc1ccc([N+](=O)[O-])cc1[N+](=O)[O-] (stereo not drawn)	3	8	1	-3	-3	47*	-1
O=C1Nc2ccccc2SC1=Cc1ccccc1	nt	nt	1	nt	nt	-5	nt
Cc1cc(=S)[nH]c2c(C)cccc12	-1	-4	1	0	-10	40*	13
CCC(=O)N1CCN(c2ccc(NC(=O)c3ccc([N+](=O)[O-])o3)cc2)CC1	5	nt	-1	nt	nt	43*	26
CCC(C)[C@H](NC(=O)Nc1cccc(Cl)c1)C(=O)O (stereo partly drawn)	3	-25	2	0	-6	48*	16
CC1(C(=O)NCc2cccc3ccccc23)CCN1Cc1ccc(OC(F)(F)F)cc1 (stereo not drawn)	nt	nt	4	nt	nt	12	nt
